Assay [1] addresses Intercellular adhesion molecule (ICAM-1), Integrin alpha-L/beta-2 (Homo sapiens) (UniProt P20701+P05362+P05107). Briefly: Inhibition of HL-60 cell adhesion mediated by interaction of LFA-1 and ICAM-1. Further details: concentration or dose not given beside the values. The format is functional, cell-based. As to conditions: concentration not given here. The procedure, abridged: (§1)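 HL60 cells (LFA-1 positive, Mac-1 negative by FACS) were fluorochrome-labeled and added to immunoaffinity-purified recombinant soluble ICAM-1 immobilized on plastic. Incubation was 40 min at 37 °C, and nonadherent cells were washed off. Adherence was read on a fluorescence concentration analyzer. Values are IC50 (μM) or % inhibition at 10 μM, each from one assay run in five replicates.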

Assay [2] can be described thus: The inhibitory activity was measured on VLA-4/VCAM-1 mediated cells using cell/cell adherence assay on the Ramos/IL-1beta HUVEC test system; no effect up to 20 pM. The format is functional, cell-based. To be noted: in the assay text read “20 µM” for “20 pM”. The procedure, abridged:
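Cell/cell adhesion used VLA-4-expressing Ramos B lymphoblastoid cells and HUVEC stimulated overnight with IL-1β to express VCAM-1. Adherence was quantified by fluorescence.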

Assay [3] concerns HL-60. Briefly: The inhibitory activity was measured on sLex/E-selectin mediated cells using cell/cell adherence assay on the HL60/IL-1beta HUVEC test system; no effect up to 20 µM. As to conditions: Homo sapiens.
The target in another assay is Integrin alpha-M/beta-2 (Homo sapiens, UniProt P05107+P11215). Briefly: Inhibition of neutrophil cell Mac-1 mediated adhesion to purified ICAM-1, no effect up to 20 […]. Type of assay: functional, cell-based.
Sequence of Integrin alpha-M/beta-2 (P05107 23-769 limits assumed, other chains not shown): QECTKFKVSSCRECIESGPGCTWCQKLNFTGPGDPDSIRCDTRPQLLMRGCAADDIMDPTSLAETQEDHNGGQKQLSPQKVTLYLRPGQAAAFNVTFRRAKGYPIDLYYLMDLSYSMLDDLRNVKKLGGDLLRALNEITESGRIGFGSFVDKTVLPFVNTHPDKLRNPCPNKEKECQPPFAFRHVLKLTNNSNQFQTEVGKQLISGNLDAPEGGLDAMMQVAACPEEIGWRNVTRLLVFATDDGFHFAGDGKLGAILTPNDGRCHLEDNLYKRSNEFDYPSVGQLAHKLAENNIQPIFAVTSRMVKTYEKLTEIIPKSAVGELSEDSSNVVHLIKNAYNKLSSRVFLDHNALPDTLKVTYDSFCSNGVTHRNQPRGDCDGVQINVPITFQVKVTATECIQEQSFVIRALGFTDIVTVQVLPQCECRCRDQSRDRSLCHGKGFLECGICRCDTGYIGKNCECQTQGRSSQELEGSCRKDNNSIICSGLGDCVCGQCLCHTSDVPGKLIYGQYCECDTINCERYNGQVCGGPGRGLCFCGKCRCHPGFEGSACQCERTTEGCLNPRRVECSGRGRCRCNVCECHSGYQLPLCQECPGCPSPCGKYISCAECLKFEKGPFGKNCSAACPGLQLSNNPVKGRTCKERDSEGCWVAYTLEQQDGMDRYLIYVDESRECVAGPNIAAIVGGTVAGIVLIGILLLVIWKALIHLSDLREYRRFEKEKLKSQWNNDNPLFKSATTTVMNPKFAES
The target in assay [4] is T1, Intercellular adhesion molecule (ICAM-1), Integrin alpha-L/beta-2 (Homo sapiens, UniProt P05107+P05362+P20701). Briefly: Inhibition of LFA-1 mediated HL60 cell adhesion to ICAM-1. The format is cell-based, HL-60. The procedure, abridged:
as §1

Assay [5] deals with HL-60. The assay is described as follows: The concentration of compound required to inhibit 50% interaction (IC50 ) was measured on LFA-1/ICAM-1 mediated cells using cell/cell adherence assay on the HL60/U937 test system. Type of assay: functional, cell-based. As to conditions: Homo sapiens.
Assay [6] has as its target T1, Intercellular adhesion molecule (ICAM-1), Integrin alpha-L/beta-2. Briefly: Inhibition of HL-60 cell adhesion to purified ICAM-1 by LFA-1. The format is functional, cell-based. In a few lines: as §1

T1 sequence (P20701 whole entry): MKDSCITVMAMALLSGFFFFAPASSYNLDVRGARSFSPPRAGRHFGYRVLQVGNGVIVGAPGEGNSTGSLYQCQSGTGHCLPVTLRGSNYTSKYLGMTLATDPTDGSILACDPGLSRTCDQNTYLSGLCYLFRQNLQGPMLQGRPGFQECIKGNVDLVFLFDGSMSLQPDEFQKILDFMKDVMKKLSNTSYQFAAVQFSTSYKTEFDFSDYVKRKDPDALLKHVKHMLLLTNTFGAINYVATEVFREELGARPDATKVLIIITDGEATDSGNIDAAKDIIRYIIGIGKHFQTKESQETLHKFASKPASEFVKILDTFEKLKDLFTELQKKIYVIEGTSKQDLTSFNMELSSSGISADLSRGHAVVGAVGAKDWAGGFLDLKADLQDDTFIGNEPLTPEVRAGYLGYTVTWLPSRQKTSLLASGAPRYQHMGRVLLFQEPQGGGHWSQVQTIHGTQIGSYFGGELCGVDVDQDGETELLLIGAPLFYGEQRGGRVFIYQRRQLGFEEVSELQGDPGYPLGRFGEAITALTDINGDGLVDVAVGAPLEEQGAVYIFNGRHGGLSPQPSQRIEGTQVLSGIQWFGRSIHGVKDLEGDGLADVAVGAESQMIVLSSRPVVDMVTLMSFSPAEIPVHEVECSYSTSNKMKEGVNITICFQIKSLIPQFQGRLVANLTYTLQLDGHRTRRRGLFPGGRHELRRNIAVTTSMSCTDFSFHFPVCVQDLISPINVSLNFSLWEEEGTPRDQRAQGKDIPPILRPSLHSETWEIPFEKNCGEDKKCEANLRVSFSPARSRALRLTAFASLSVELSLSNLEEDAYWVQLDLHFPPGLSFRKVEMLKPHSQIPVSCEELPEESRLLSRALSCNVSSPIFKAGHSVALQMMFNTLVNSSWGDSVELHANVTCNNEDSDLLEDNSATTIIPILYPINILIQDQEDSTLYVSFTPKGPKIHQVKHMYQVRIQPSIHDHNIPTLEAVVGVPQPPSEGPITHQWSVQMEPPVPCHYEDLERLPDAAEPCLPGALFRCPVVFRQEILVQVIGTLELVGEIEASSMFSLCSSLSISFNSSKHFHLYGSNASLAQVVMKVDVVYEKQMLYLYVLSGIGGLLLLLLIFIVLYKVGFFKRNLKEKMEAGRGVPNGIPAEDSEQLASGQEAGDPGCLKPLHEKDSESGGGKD
T1 sequence (P05362 whole entry): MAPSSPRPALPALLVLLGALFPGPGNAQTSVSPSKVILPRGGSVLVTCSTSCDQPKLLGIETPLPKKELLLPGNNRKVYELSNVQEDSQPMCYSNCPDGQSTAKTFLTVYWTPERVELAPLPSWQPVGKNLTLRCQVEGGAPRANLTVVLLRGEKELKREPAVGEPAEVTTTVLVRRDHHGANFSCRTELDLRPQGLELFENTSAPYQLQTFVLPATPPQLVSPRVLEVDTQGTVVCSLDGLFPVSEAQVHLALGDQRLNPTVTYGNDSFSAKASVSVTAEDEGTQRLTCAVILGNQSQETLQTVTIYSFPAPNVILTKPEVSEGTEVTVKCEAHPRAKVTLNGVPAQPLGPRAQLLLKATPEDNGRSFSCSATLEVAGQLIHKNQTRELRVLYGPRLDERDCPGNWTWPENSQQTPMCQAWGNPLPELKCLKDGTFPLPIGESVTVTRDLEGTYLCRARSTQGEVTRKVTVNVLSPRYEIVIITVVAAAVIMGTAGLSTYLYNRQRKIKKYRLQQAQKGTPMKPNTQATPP
T1 sequence (P05107 whole entry): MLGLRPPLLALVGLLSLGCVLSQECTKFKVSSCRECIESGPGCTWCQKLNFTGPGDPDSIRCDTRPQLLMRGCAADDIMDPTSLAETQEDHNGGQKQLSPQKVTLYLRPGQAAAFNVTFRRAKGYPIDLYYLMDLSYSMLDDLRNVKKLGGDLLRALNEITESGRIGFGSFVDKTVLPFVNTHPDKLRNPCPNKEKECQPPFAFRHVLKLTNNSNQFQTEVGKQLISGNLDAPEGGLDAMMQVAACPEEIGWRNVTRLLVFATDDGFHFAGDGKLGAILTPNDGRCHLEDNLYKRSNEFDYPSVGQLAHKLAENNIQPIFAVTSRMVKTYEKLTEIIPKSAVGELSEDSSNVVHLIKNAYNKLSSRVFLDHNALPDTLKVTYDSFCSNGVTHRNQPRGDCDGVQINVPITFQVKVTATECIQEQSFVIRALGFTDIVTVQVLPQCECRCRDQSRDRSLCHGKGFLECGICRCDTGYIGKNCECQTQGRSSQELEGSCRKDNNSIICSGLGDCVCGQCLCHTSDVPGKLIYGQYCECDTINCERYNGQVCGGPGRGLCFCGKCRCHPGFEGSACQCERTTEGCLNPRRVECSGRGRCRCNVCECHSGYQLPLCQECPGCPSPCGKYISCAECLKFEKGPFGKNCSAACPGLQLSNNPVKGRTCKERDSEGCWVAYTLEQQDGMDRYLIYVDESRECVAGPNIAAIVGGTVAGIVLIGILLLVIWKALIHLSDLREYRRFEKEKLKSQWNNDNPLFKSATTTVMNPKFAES

In assay [1], `CCOC(=O)CCCNC(=O)c1cnn(-c2nc(-c3cccc(C(F)(F)F)c3)cs2)c1C` yielded an inhibition of 0%.
The compound `O=C(NCCCO)c1cnn(-c2nc(-c3cccc(C(F)(F)F)c3)cs2)c1C(F)(F)F` yielded an inhibition in assay [1] of 5%.
With `CCc1c(C(=O)NCCCN2CCCC2=O)cnn1-c1nc(-c2cccc(C(F)(F)F)c2)cs1`, the inhibition in assay [1] was 10%.
On the same count and under the same terms, with `Cc1c(C(=O)NCCCO)cnn1-c1nc(-c2cccc(Cl)c2)cs1` the figure was 20%; with `Cc1ccc(-c2csc(-n3ncc(C(=O)NCCCO)c3C)n2)cc1`, 7%.
Turning to `Cc1c(C(=O)NCCCO)cnn1-c1nc(-c2ccccc2)cs1`, the inhibition in assay [1] came to 5%.
The same measure, in the same setting: with `COc1cc(-c2csc(-n3ncc(C(=O)NCCCO)c3C)n2)cc(OC)c1OC` the figure was 0%.
`Cc1c(C(=O)NCCCCCO)cnn1-c1nc(-c2cccc(C(F)(F)F)c2)cs1` yielded an inhibition in assay [1] of 0%.
The same measure, in the same setting: with `CCCc1c(C(=O)NCCCO)cnn1-c1nc(-c2cccc(C(F)(F)F)c2)cs1` the figure was 26%; with `COCCCNC(=O)c1cnn(-c2nc(-c3cccc(C(F)(F)F)c3)cs2)c1C`, 48%.
The same measure, in the same setting: with `Cc1c(C(=O)NCCCCO)cnn1-c1nc(-c2cccc(C(F)(F)F)c2)cs1` the figure was 51%.
Take `Cc1c(C(=O)NCCCO)cnn1-c1nc(-c2cccc(C(F)(F)F)c2)cs1`: the IC50 entry in assay [2] is “No effect”; with HL-60 [3] it was “No effect”; on Integrin alpha-M/beta-2, “No effect”; in assay [4], 5 µM; with HL-60 [5], 5 µM; in assay [6], 5 µM.
`Cc1c(C(=O)OCCCO)cnn1-c1nc(-c2cccc(C(F)(F)F)c2)cs1` yielded an inhibition in assay [1] of 25%.
In the case of `CCc1c(C(=O)NCCCO)cnn1-c1nc(-c2cccc(C(F)(F)F)c2)cs1`, the half-inhibitory concentration (IC50) in assay [6] came to 3 µM.
Regarding `CCc1c(C(=O)NCCCn2ccnc2)cnn1-c1nc(-c2cccc(C(F)(F)F)c2)cs1`, the inhibition in assay [1] was 34%.

For orientation: inhibition means the share of the control response that was lost under treatment. For orientation: IC50 means the midpoint of a concentration-inhibition curve.

Source of the values: ChEMBL document CHEMBL1128707, “Novel thiazole based heterocycles as inhibitors of LFA-1/ICAM-1 mediated cell adhesion” (J Med Chem, 1995).
